The source of these data is article PMC8978309 (Materials Advances, 2022).

SMILES strings stand for the structures.

Usually bioavailability stands for the share of a dose that reaches the circulation, judged against a reference dose that is usually intravenous. The IC50 is the concentration at which inhibition is half-maximal. High values mean weaker potency in that assay, low ones greater potency in that assay. As usually defined, the viability is a per cent measure of how many cells are alive, often set against a control. High values mean less harm to the cells, low ones more harm to the cells.

The conditions of data set [1]: cited from earlier work.
Data set [2] is described as follows: Dissolution profile in PBS. Format: physicochemical. The conditions noted are these: PBS pH 7.40, 37 °C. An outline of the steps:
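Powdered test compound dissolved in 100 mL PBS (pH 7.40) at 37 °C with constant stirring at 150 rpm for 48 h. Release followed by UV absorbance at 208 nm (scan 400–200 nm) against a reagent blank.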

The nature of data set [3]: Dissolution profile in FaSSGF. It counts as physicochemical. The conditions noted are these: FaSSGF pH 1.60, 37 °C. An outline of the steps:
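Test compound stirred in 100 mL fasted-state simulated gastric fluid (HCl/NaCl, pH 1.60) at 37 °C and 150 rpm for 36 h. Dissolved drug quantified directly by UV absorbance at 208 nm (400–200 nm scan) against a reagent blank.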

Another data set can be described thus: Hydroxyapatite. Format: binding. The conditions noted are these: PBS pH 7.40, 37 °C. An outline of the steps: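 20 mg synthetic hydroxyapatite incubated with 3 mL test compound in PBS (0.5 mg mL−1) at 37 °C for 0–11 d. Controls were compound alone and HA alone in PBS. Supernatant collected daily and centrifuged (1500 rpm, 8 min). Bound fraction derived from the fall in supernatant absorbance at 208 nm. Experimental groups done in duplicate.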

The subject of data set [4] is human breast cancer MDA-MB-231 cell line. As to the kind of experiment: AlamarBlue cytotoxicity assay, MDA-MB-231. To be noted: for IC50: Homo sapiens; for relative cell live (%RCL): MDA-MB-231, 15 μM. Format: cell-based. An outline of the steps: (§1)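 MDA-MB-231 cells grown in DMEM with 1% Pen-Strep and 10% FBS at 37 °C, 5% CO2. Seeded at 2.5 × 10^5 cell per mL, then preincubated 24 h. […] Read-out: 10% AlamarBlue in PBS, 4 h, fluorescence ex 560/em 590 nm, normalised to medium control (100%). IC50 by nonlinear regression; triplicates, mean, SD, %CV.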
Background: Alamar Blue is a resazurin reagent that responds to reducing activity.

Data set [5] can be described thus: AlamarBlue cytotoxicity assay, MDA-MB-231. The conditions noted are these: human, MDA-MB-231 cells. Format: cell-based, human. The procedure, abridged:
as §1

The subject of data set [6] is normal osteoblast-like hFOB 1.19 cell line. Briefly: AlamarBlue cytotoxicity assay, hFOB 1.19. Format: cell-based, human. The conditions noted are these: for IC50: Homo sapiens. An outline of the steps:
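hFOB 1.19 osteoblast-like cells grown in 1:1 DMEM:F-12 with 0.3 mg mL−1 G418 and 10% FBS at 34 °C, 5% CO2. Seeded at 2.5 × 10^5 cell per mL, then preincubated 24 h at 34 °C. Exposed 24, 48 or 72 h to two-fold dilutions (0–200 μM), or to 1.9–15 μM. Read-out: 10% AlamarBlue, 4 h, fluorescence 560/590 nm, relative to medium control. IC50 by nonlinear regression; triplicates.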

`O=P(O)(O)C(O)(Cn1ccnc1)P(=O)(O)O` [ZOLE, zoledronate]: the bioavailability in data set [1] was < 1%. The maximum plasma concentration in data set [1] is 1 µM. Also, the “time to reach maximum dissolution / equilibrium solubility” value in data set [2] was 30 min; in data set [3], 3 h. For the same compound, the “dissolution (ZOLE content released, maximum reached)” value in data set [2] (150 rpm) worked out at 100%. The “time to reach maximum binding to HA” value in “Hydroxyapatite” was determined as 8 days. The “maximum binding to HA” value in the data set “Hydroxyapatite” (0–11 d) stood at 82%. For the same compound, the “binding to HA” value in “Hydroxyapatite” (in 1 d) amounted to 15%. Moreover, the IC50 in data set [4] (MDA-MB-231, 24 h) was > 200 µM; in data set [4] (MDA-MB-231, 48 h), > 200 µM; in data set [4] (MDA-MB-231, 72 h) it was 35 ± 4 µM; in data set [6] (24 h), > 200 µM; in data set [6] (48 h), 86 ± 3 µM; in data set [6] (72 h), 49 ± 4 µM. Moreover, the “%RCL” value in data set [4] (MDA-MB-231, 3.8 μM, time not stated (Fig. 9b)) is given as ~100%. In addition, the “relative cell live (%RCL)” value in data set [4] (48 h) is given as 80 ± 2%; in data set [4] (72 h), 58 ± 2%. In addition, the viability at 1.9 µM in data set [5] was ~100%. Also, in data set [6] (hFOB 1.19, 3.8–15 μM, after 24, 48, and 72 h), the “cell death (cell viability result in words)” value is recorded as “no significant cell death”.
